Reference: ChEMBL document CHEMBL1132592, “Synthesis of novel 2-benzothiopyran and 3-benzothiepin derivatives and their stimulatory effect on bone formation” (J Med Chem, 1999)

Tests used:
[1] = target: T1, Alkaline phosphatase, tissue-nonspecific isozyme (Mus musculus) (UniProt P09242); assay: Alkaline phosphatase stimulatory activity of 10E-5 M compound in culture of MC3T3-E1 in absence of BMP
T1 sequence (whole entry): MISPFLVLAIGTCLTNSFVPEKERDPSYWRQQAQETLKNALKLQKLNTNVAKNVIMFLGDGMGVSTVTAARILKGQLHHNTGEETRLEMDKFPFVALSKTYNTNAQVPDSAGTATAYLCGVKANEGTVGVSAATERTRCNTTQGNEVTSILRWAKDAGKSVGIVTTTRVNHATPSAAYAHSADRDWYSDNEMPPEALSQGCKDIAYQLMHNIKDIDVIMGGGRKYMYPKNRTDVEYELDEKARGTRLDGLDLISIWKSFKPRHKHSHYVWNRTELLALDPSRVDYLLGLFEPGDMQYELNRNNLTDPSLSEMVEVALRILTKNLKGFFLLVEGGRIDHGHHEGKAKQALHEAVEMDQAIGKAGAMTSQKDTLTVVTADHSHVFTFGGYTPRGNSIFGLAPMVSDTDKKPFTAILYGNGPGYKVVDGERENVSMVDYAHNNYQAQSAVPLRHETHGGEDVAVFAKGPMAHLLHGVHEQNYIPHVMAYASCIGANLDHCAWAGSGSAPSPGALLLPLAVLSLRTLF
How it was run: (§1)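 Mouse osteoblastic MC3T3-E1 cells, 3000 cells/well, grown 3 days in α-MEM with 10% FBS, then switched to α-MEM with 1% FBS plus compound, with or without recombinant Xenopus BMP-4/7 heterodimer (3 ng/mL), for 3 more days. ALP in lysate supernatant read as absorbance at 405 nm; mean ± SE, n = 6; Dunnett's test vs matching control.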

[2] = target: T1, Alkaline phosphatase, tissue-nonspecific isozyme (Mus musculus); assay: Alkaline phosphatase stimulatory activity of 10E-5 M compound in culture of MC3T3-E1 in presence of 3 ng/mL of BMP; how it was run: as §1
[3] = target: T1, Alkaline phosphatase, tissue-nonspecific isozyme (Mus musculus); assay: Alkaline phosphatase stimulatory activity of 10E-6 M compound in culture of MC3T3-E1 in absence of BMP; how it was run: as §1
[4] = target: T1, Alkaline phosphatase, tissue-nonspecific isozyme (Mus musculus); assay: Alkaline phosphatase stimulatory activity of 10E-6 M compound in culture of MC3T3-E1 in presence of 3 ng/mL of BMP; how it was run: as §1
[5] = target: T2, Alkaline phosphatase, tissue-nonspecific isozyme (Rattus norvegicus) (UniProt P08289); assay: Effect on alkaline phosphatase activity compared to control in culture of rat bone marrow stromal cells, 10E-5 M concentration; assay type: tissue-based
T2 sequence (whole entry): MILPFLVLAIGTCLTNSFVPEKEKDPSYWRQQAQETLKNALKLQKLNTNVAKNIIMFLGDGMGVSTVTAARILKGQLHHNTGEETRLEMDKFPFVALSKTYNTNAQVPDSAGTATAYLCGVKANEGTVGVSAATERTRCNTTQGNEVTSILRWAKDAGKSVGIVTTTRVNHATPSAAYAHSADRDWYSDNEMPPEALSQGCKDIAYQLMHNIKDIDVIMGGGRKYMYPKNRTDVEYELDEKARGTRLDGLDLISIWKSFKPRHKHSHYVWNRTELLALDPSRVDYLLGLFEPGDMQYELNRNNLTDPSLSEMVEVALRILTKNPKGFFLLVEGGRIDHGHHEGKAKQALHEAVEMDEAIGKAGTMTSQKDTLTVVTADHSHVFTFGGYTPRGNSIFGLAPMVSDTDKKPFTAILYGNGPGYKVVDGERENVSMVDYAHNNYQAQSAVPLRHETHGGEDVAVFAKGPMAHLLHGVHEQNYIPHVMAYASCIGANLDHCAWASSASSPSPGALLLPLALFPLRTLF
How it was run: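 Rat femoral marrow stromal cells subcultured at 4 × 10^4 cells/well in α-MEM with 15% FBS, ascorbate, 10 mM β-glycerophosphate and 10^-7 M dexamethasone. Compound added day 1 to day 10-14, medium refreshed every other day. Lysate ALP (Lowry method) given as fold of control; n = 5–10; Student's t-test.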

[6] = target: T2, Alkaline phosphatase, tissue-nonspecific isozyme (Rattus norvegicus); assay: Effect of 10E-5 M compound on alkaline phosphatase activity in culture of rat bone marrow stromal cells; assay type: tissue-based
How it was run: (§2)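 Femoral marrow stromal cells from 7-week-old male Sprague-Dawley rats. Primary culture 1 week in α-MEM (10 mM HEPES pH 7.0, 15% FBS, 2 mM glutamine, 50 μg/mL ascorbate, 10 mM β-glycerophosphate, 10^-7 M dexamethasone), 37 °C, 5% CO2. Subcultured at 4 × 10^4 cells/well; compound (10 mM stock in EtOH-DMSO 1:1 or DMF) from day 1 to day 10-14, medium changed every other day. Lysate ALP (Lowry method) in nmol/min/well; mean ± SE, n = 5–10.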

[7] = target: T2, Alkaline phosphatase, tissue-nonspecific isozyme (Rattus norvegicus); assay: Effect of 10E-6 M compound on alkaline phosphatase activity in culture of rat bone marrow stromal cells; how it was run: as §2
[8] = target: T2, Alkaline phosphatase, tissue-nonspecific isozyme (Rattus norvegicus); assay: Effect of 10E-7 M compound on alkaline phosphatase activity in culture of rat bone marrow stromal cells; how it was run: as §2

ALP activity [1]: 0.195 | ALP activity [2]: 0.284 | ALP activity [3]: 0.154 | ALP activity [4]: 0.191 | ALP activity [5]: 5.5 | ALP activity [6]: 1640 | ALP activity [7]: 682 | ALP activity [8]: 192
SMILES: CCOP(=O)(Cc1ccc(NC(=O)[C@H]2Cc3cc4c(cc3C(=O)[C@H](C)S2)OCO4)cc1)OCC
